Screening data: PubChem BioAssay, several laboratories
Compounds with a hit are over-represented: about 0.95% of the library has one in this group of screens.
ASAP1 inh: ASAP1 ArfGAP inhibition. Q9ULH1. ASAP1-stimulated ARF1 GTP hydrolysis, GDP FP detection. inhibition, % at 16.5 µM. actives 0.19% (n = 360,000); in the data active = inhibition above about 25%;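 also: 0% = vehicle with enzyme and substrate and 100% = no enzyme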
ARFGAP1 inh: rat ARFGAP1 inhibition; AID 651572; Q62848; inhibition, % at 16.5 µM; Arfgap1-stimulated ARF1 GTP hydrolysis, GDP FP detection; actives 0.26% (n = 360,000);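 active = inhibition above a per-plate limit, mean inhibition of low control wells plus 3 SD, cut at about 25% in these data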;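 also: 0% = DMSO wells with enzyme and 100% = wells lacking Arfgap1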
Target sequence (Q62848 1-136 limits assumed): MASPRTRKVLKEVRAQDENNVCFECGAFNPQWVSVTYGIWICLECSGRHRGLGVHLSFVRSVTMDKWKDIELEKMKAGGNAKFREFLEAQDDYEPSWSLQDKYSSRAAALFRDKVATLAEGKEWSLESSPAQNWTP
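material = rat Arfgap1 catalytic domain, aa 1-136 | also added = human ARF1(Δ1-17)-GTP substrate | compound dosing = one concentration, 16.5 µM, DMSO 1.26% | times = GTP hydrolysis reaction 2 h at 25 °C | measured by = FP, GDP Alexa 633 tracer displaced from anti-GDP antibody, 620/688 nm | evaluation = percent inhibition of Arfgap1-stimulated GTP hydrolysis | replication = single well per compound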
CSN inh: CSN deneddylation inhibition. Purified CSN, SCF-Nedd8-OG deneddylation, fluorescence polarization. inhibition, % at 12.5 µM. actives 0.38% (n = 360,000). AID 651999;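 active = pattern-corrected inhibition above about 35%, with an unprinted fluorescence ratio check between 0.5 and 1.5, limit read from the data, passing the limit was not always enough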;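 also: 0% = enzyme with substrate and 100% = substrate without enzyme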
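Assay system: Purified human Csn5 enzyme expressed in HEK293T cells | Amount: Enzyme 0.24 nM | Measured by: Fluorescence polarization readout | Medium: Tris/NaCl/DTT buffer, pH 7.5 | Compound dosing: One concentration, 12.5 µM, 0.25% DMSO | Times: 90 min incubation of compound, enzyme and substrate at room temperature | Control set: no-enzyme wells high, enzyme-with-substrate wells low | Read-out: % inhibition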
HNF4A DNA FP: change in binding of human HNF4 alpha to DNA. HNF4a-FITC DNA binding, fluorescence polarization, 1 h. activity change, % at 10 µM. actives 0.3% (n = 360,000); in the data active = activity change above about 30%, passing the limit was not always enough
Target sequence (P41235 whole entry, looked up): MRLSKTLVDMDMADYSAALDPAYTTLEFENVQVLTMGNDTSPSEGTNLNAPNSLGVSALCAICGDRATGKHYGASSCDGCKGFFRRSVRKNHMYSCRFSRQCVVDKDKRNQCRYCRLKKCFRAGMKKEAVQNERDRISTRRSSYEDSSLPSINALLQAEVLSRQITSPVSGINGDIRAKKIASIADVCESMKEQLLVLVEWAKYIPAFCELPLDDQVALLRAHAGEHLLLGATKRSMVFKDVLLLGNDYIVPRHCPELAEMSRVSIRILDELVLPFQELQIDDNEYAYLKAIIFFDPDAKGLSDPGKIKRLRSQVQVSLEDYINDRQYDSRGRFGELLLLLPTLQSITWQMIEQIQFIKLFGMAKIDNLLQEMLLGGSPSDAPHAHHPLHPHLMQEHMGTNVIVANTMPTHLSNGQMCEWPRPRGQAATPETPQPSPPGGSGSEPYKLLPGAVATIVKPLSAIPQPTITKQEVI
* marks the source's active call; other numbers are inactive results; x = no result shown.

SMILES	ASAP1 inh	ARFGAP1 inh	CSN inh	HNF4A DNA FP
CC1CC1C(=O)OCC(=O)Nc1cccc(Br)c1 (stereo not drawn)	-1.5	-1.4	-1.5	-1.2
O=C(c1ccco1)[C@@H]1[C@@H]2C(=O)N(c3ccccc3)C(=O)[C@@H]2C2c3ccccc3C=CN21 (stereo partly drawn)	34.1*	1.7	0.8	-17.3
Cn1c(N)c(S(=O)(=O)N2CCCC2)c(=O)n(C)c1=O	-15.2	-9.9	0.9	-0.2
OCCN(CCO)c1cc2c3ccccc3ccc2c2ccccc12	19.9	13.8	44.6*	-1.9
CC(C)(C)NC(=O)Cn1c(SCC(=O)N2CCCCCC2)nc2ccccc21	-7.3	-11.6	-3.8	31.6*
COc1cc(OC)c(OC)cc1/C=C1\CC(C)C/C(=C\c2cc(OC)c(OC)cc2OC)C1=O (stereo not drawn)	3.4	-3.3	31.1	58.4*
Cc1cc(C)c(O)c(C(=O)CC2CC(=O)NC(=O)C2)c1	-5.0	x	x	x
CCOC(=O)C1=C(C)N=c2sc(=Cc3ccc(OCC(=O)O)cc3)c(=O)n2C1c1ccc(Cl)cc1 (stereo not drawn)	-10.1	-37.8	35.0*	8.5
COc1ccc(C(=O)Nc2ccc3c(c2)C(=O)NC3=O)cc1	3.2	3.9	1.3	3.0
Cc1cccc(NC2=C/C(=N/S(=O)(=O)c3cccs3)c3ccccc3C2=O)c1	32.9*	11.9	0.9	-2.5
O=C(NCC(F)(F)F)c1ccc(S(=O)(=O)Nc2ccccc2N2CCCC2)cc1	13.5	2.4	72.6*	26.6
COC(=O)N/N=C(\CCC(=O)O)c1cccs1	-9.0	16.2	89.7*	4.5
CC(=O)Nc1ccc(S(=O)(=O)N2CCN(c3nc(NC4CCCC4)c4ccccc4n3)CC2)cc1	17.6	39.4*	-5.3	5.8
O=C(O)CCCN1C(=O)/C(=C/c2ccncc2)SC1=S	-7.3	-7.8	1.4	-6.6
O=C(O)CSc1nc2sc3c(c2c(=O)n1-c1ccccc1)CCC3	5.6	4.1	2.8	-5.3
O=C(N/N=C/c1c(O)n(-c2ccc(Cl)cn2)c(=O)c2ccccc12)c1ccncc1	2.6	8.2	20.6	71.8*
Cc1nn(-c2ccccc2)c(Cl)c1/C=N/Nc1nncc(=O)[nH]1	-4.7	-15.7	-0.7	2.3
O=C1c2ccccc2S(=O)(=O)c2cc(N3CCN(c4ccccc4)CC3)ccc21	4.9	1.1	x	x
O=C(CN1C(=O)NC2(CCCC2)C1=O)NNC(=O)c1ccccc1	-7.1	-13.5	7.5	-1.6
O=C1CN(CC(=O)Nc2cccc(Cl)c2Cl)c2ccccc2N1	-10.6	16.4	0.0	35.4*
CC(Nc1nc(-c2ccncc2)nc2ccccc12)c1ccccc1 (stereo not drawn)	1.6	1.2	-3.2	3.5
COc1ccc(N2CCN(C(=O)CCNC(=O)c3ccc(C(C)(C)C)cc3)CC2)cc1	6.5	4.2	0.9	0.2
CCOC(=O)c1cccc(C2=CC(=O)C[C@H](c3ccc(OC)cc3)C2)c1	x	x	95.0*	-4.3
CC(=O)c1ccc(N2CCN(C(=O)C3CCN(S(=O)(=O)Cc4ccccc4)CC3)CC2)cc1	-8.7	-1.6	92.1*	6.3
CC(C)c1cccc(-c2ccc3c(c2)S(=O)(=O)c2cccc(C(=O)NC4CCCC4)c2C3=O)c1	-12.4	-3.5	-2.2	-2.9
SMILES	ASAP1 inh	ARFGAP1 inh	CSN inh	HNF4A DNA FP
CC12CCC(C(=NO)C1=O)C2(C)C (stereo not drawn)	-2.2	-12.1	3.7	1.0
CN1/C(=C/C(=O)c2ccc(Cl)cc2)Sc2cc3c(cc21)OCO3	13.2	5.0	-9.4	44.9*
COCCN1C(=O)[C@H]2C[C@@]13O[C@H](c1ccccn1)N=C3CC1c3ccccc3C[C@@]12C (stereo partly drawn)	-6.5	-5.7	x	x
COc1ccc(-c2ccc3c(N)c(C(=O)c4ccc(OC)c(OC)c4)sc3n2)cc1	9.6	0.2	4.9	20.7
COc1cccc(C(c2c(NC(=O)c3ccccc3)sc(C)c2C)N2CCN(C)CC2)c1 (stereo not drawn)	7.1	-5.6	-6.3	0.4
O=C(C1CCN(S(=O)(=O)Cc2ccccc2)CC1)N1CCN(c2ncccn2)CC1	-7.5	3.0	101.0*	0.7
CSc1ccc(C2C(C#N)=C(N)N(c3ccccc3)C3=C2C(=O)CCC3)cc1 (stereo not drawn)	-7.0	15.0	3.8	1.7
CC1CCN(S(=O)(=O)c2ccc3c(c2)N(CC(=O)NCCCN2C(C)CCCC2C)C(=O)CO3)CC1 (stereo not drawn)	-2.9	-10.8	-3.1	2.4
COC(=O)c1sc(NC(=O)/C=C/c2ccccc2Cl)nc1C	0.9	-10.4	23.3	46.9*
CN1CCN(NC(=O)c2cn(-c3ccccc3)nc2-c2cccc(Br)c2)CC1	0.4	1.1	-1.1	46.0*
COc1cccc(CSc2nc3ccccc3[nH]2)c1	16.4	-11.4	0.0	32.5*
O=C(NCC(c1ccco1)N1CCCC1)c1ccccc1Sc1ccc(C(F)(F)F)cc1[N+](=O)[O-] (stereo not drawn)	-6.9	8.9	-0.9	2.6
Cc1cc(OCc2cc(C(=O)N3CCCCCC3)no2)cc(C)c1Cl	-1.5	-17.7	1.9	3.7
Cc1ccc(C(=O)CSc2nnc(CNc3nc(-c4ccccc4)cs3)n2C)cc1	7.1	2.3	-4.9	114.5*
COc1ccc(Nc2nnc(SCC(=O)NC3CCCC3)s2)cc1	-14.7	-4.7	6.0	5.1
COc1ccc(-c2c(Sc3ccccc3)c3cc(-c4ccc5c(c4)OCO5)ccc3n2C)cc1	-15.3	-4.5	19.5	9.9
O=C(c1ccc2nc3ccccc3c(=O)n2c1)N1CCN(Cc2ccc3c(c2)OCO3)CC1	4.2	-1.0	7.2	39.0*
CCOC(=O)C1=C(C)N=c2s/c(=C\c3ccc(OC(C)=O)cc3)c(=O)n2C1/C=C/c1ccccc1 (stereo not drawn)	5.4	2.1	1.9	36.5*
COc1cccc(-c2nn(-c3ccccc3)cc2CNC(C)Cn2cncn2)c1 (stereo not drawn)	1.8	3.3	37.5*	1.2
C[C@@H]1CN(c2ccc(N3CCNC[C@H]3C)cc2C#N)CCN1Cc1ccccc1	13.4	0.8	x	x
O=C(NC1CCCCC1)c1cccc2c1C(=O)c1ccc(N3CCC(Cc4ccccc4)CC3)cc1S2(=O)=O	-2.7	3.5	43.8	-93.6
CN1CCCCC(NC(=O)c2ccc3ccccc3c2)C1=O (stereo not drawn)	-3.5	0.9	x	x
COCCn1c(SCC(=O)c2ccc3c(c2)OCCO3)nnc1C(C)C	1.6	-4.3	84.4*	1.5
O=C(O)/C=C/C(=O)Nc1ccc2nccnc2c1	-7.9	8.9	-4.1	0.7
COc1cc(/C=C2/SC(=S)N(Cc3ccccc3)C2=O)cc(Cl)c1O	-3.2	5.0	94.1	102.6
COc1cc(OC)c(OC)cc1/C=C1\Oc2cc(OS(C)(=O)=O)ccc2C1=O	2.6	0.3	55.1*	73.4*
COc1cc(/C=C/C(=O)/C=C(O)/C=C/c2ccc(O)c(OC)c2)ccc1O	9.1	11.8	119.4	116.8*
